Assay results as given in ChEMBL document CHEMBL2440021, “Discovery of β2 Adrenergic Receptor Ligands Using Biosensor Fragment Screening of Tagged Wild-Type Receptor” (ACS Med Chem Lett, 2013).
Active and inactive are the calls of the source. The rule behind the calls is not given here.

What was measured:
[1] = biological target: T1, Beta-2 adrenergic receptor (Homo sapiens, UniProt P07550); assay: Binding affinity to N-terminal FLAG-tagged C-terminal His-10-tagged human beta2 adrenoceptor expressed in insect Sf9 cells by surface plasmon resonance analysis in presence of maltose neopentyl glycol
Procedure, shortened: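 Same NTA chip capture of His-10-tagged purified receptor as the primary SPR screen, but the binding run was done in MNG detergent. KD by SPR.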
Target sequence in this assay (P07550 whole entry): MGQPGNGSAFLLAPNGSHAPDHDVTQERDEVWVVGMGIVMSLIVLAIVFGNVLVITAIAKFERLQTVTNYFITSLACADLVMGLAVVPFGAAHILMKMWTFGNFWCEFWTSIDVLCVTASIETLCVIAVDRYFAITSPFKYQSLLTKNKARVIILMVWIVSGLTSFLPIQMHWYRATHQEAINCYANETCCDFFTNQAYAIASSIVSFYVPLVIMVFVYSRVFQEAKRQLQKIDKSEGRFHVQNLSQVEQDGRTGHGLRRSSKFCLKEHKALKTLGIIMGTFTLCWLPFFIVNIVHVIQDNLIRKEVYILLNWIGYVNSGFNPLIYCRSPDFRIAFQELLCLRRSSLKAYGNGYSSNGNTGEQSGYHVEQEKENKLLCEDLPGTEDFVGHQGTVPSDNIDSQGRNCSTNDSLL

[2] = biological target: T1, Beta-2 adrenergic receptor; assay: Antagonist activity at human beta2 adrenoceptor expressed in HEK293 cells assessed as inhibition of isoproterenol-induced cAMP production at 100 uM after 5 mins by luciferase reporter gene assay; format: functional, cell-based
Target sequence in this assay (P07550 whole entry, looked up): as the sequence (P07550 whole entry) above

[3] = biological target: T1, Beta-2 adrenergic receptor; assay: Binding affinity to N-terminal FLAG-tagged C-terminal His-10-tagged human beta2 adrenoceptor expressed in insect Sf9 cells by surface plasmon resonance analysis in presence of dodecyl maltoside
Target sequence in this assay (P07550 whole entry, looked up): as the sequence (P07550 whole entry) above

[4] = biological target: T1, Beta-2 adrenergic receptor; assay: Displacement of [125I]-Cyanopindolol from human beta2 adrenoceptor expressed in HEK293 cells after 90 mins by gamma counting analysis; format: cell-based
Target sequence in this assay (P07550 whole entry, looked up): as the sequence (P07550 whole entry) above

[5] = biological target: T1, Beta-2 adrenergic receptor; assay: Antagonist activity at human beta2 adrenoceptor containing C-terminus of V2 vasopressin receptor expressed in HEK293 cells assessed as inhibition of isoproterenol-induced beta arrestin recruitment at 100 uM after 15 to 18 hrs by luciferase reporter gene assay; format: functional, cell-based
Target sequence in this assay (P07550 whole entry, looked up): as the sequence (P07550 whole entry) above

[6] = biological target: Vasopressin V2 receptor (Homo sapiens) (UniProt P30518); assay: Agonist activity at AVPR2 (unknown origin) assessed as stimulation of cAMP production; format: functional
[7] = biological target: T1, Beta-2 adrenergic receptor; assay: Binding affinity to N-terminal FLAG-tagged C-terminal His-10-tagged human beta2 adrenoceptor expressed in insect Sf9 cells by surface plasmon resonance analysis
Target sequence in this assay (P07550 whole entry): as above

[8] = biological target: Vasopressin V2 receptor (Homo sapiens) (UniProt P30518); assay: Antagonist activity at AVPR2 (unknown origin) assessed as inhibition of [Arg8]-Vasopressin induced cAMP production at 10 to 100 uM; format: functional
[9] = biological target: T1, Beta-2 adrenergic receptor; assay: Agonist activity at human beta2 adrenoceptor expressed in HEK293 cells assessed as stimulation of cAMP production after 5 mins by luciferase reporter gene assay; format: functional, cell-based
Target sequence in this assay (P07550 whole entry, looked up): as the sequence (P07550 whole entry) above

[10] = biological target: Vasopressin V2 receptor (Homo sapiens) (UniProt P30518); assay: Agonist activity at AVPR2 (unknown origin) assessed as stimulation of beta arrestin recruitment; format: functional
[11] = biological target: Vasopressin V2 receptor (Homo sapiens) (UniProt P30518); assay: Antagonist activity at AVPR2 (unknown origin) assessed as inhibition of [Arg8]-Vasopressin induced beta arrestin recruitment at 10 uM; format: functional
[12] = biological target: Beta-1 adrenergic receptor (Homo sapiens) (UniProt P08588); assay: Displacement of [125I]-Cyanopindolol from human beta1 adrenoceptor expressed in HEK293 cells after 90 mins by gamma counting analysis; format: cell-based
[13] = biological target: T1, Beta-2 adrenergic receptor; assay: Agonist activity at human beta2 adrenoceptor containing C-terminus of V2 vasopressin receptor expressed in HEK293 cells assessed as stimulation of beta arrestin recruitment after 15 to 18 hrs by luciferase reporter gene assay; format: functional, cell-based
Target sequence in this assay (P07550 whole entry, looked up): as the sequence (P07550 whole entry) above

[14] = biological target: T1, Beta-2 adrenergic receptor; settings: Sf9
[15] = biological target: T1, Beta-2 adrenergic receptor; assay: Antagonist activity at human beta2 adrenoceptor containing C-terminus of V2 vasopressin receptor expressed in HEK293 cells assessed as inhibition of isoproterenol-induced beta arrestin recruitment at 10 uM after 15 to 18 hrs by luciferase reporter gene assay; format: functional, cell-based
[16] = biological target: T1, Beta-2 adrenergic receptor; assay: Antagonist activity at human beta2 adrenoceptor expressed in HEK293 cells assessed as inhibition of isoproterenol-induced cAMP production at 10 uM after 5 mins by luciferase reporter gene assay; format: functional, cell-based

Beta-1 adrenergic receptor (Homo sapiens), sequence (P08588 whole entry, looked up): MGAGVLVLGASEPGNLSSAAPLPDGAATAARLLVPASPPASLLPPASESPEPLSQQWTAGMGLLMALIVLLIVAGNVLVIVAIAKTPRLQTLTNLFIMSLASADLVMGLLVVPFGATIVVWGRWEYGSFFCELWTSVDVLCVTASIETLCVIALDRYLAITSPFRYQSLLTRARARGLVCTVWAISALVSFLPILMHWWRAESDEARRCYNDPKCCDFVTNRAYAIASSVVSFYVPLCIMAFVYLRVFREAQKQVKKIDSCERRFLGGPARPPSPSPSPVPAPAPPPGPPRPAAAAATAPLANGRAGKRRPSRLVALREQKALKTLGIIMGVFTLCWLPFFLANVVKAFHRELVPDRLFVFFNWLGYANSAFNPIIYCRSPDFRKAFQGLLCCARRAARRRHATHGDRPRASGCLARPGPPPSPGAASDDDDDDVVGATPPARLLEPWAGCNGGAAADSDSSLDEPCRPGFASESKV
Vasopressin V2 receptor (Homo sapiens), sequence (P30518 whole entry): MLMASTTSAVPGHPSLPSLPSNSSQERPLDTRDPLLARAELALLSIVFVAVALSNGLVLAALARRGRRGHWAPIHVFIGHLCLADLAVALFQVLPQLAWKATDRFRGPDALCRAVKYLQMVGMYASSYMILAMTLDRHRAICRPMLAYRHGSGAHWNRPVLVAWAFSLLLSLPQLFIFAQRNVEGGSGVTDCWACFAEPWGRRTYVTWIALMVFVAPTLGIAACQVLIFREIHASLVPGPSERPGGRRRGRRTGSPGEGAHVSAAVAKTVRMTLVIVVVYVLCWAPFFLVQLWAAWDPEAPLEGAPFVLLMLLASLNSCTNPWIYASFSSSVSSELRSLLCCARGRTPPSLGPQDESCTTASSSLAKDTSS

| SMILES | Kd ([1]; read-out: Kd) | Activity [6] | Kd [7] | inhibition [8] | Activity [10] | inhibition [11] | further results |
| --- | --- | --- | --- | --- | --- | --- | --- |
| Cc1ccc2nc(C(F)(F)F)cc(N3CCC(F)(F)CC3)c2c1 | 67.1 µM | – | – | – | – | – | – |
| Cc1ccc2nc(C(F)(F)F)cc(N3CCOCC3)c2c1 | – | – | – | – | – | – | Kd ([1]; sf9): Not Active |
| c1ccc2c(C3CCNCC3)c[nH]c2c1 | – | inactive | 22.2 µM | inactive | inactive | inactive | inhibition [2]: Active; Activity [3]: Active; Kic [4]: 14.1 µM; inhibition [5]: Active; Activity [9]: inactive; Kic [12]: 9.9 µM; Activity [13]: inactive |
| FC(F)(F)c1cc(N2CCNCC2)c2ccccc2n1 | 0.0842 µM | – | – | – | – | – | – |
| Clc1ccc2c(N3CCNCC3)ccnc2c1 | 0.0765 µM | inactive | 0.0825 µM | inactive | inactive | inactive | Ka [14]: 6.62 ×10⁵ /M/s; Activity [3]: Active; Kic [4]: 0.191 µM; inhibition [15]: Active; inhibition [16]: Active; Activity [9]: inactive; Kic [12]: 0.152 µM; Activity [13]: inactive |
| FC(F)(F)c1ccc2c(N3CCNCC3)ccnc2c1 | 8 µM | – | – | – | – | – | – |
| c1ccc2c(N3CCNCC3)ccnc2c1 | 0.348 µM | – | – | – | – | – | – |
| c1cc(N2CCNCC2)ccn1 | 142 µM | – | – | – | – | – | – |
| Clc1cncc(Cl)c1N1CCNCC1 | – | inactive | 3.5 µM | inactive | inactive | inactive | inhibition [2]: Active; Activity [3]: Active; Kic [4]: 15 µM; inhibition [5]: Active; Activity [9]: inactive; Kic [12]: 12.9 µM; Activity [13]: inactive |
| Cc1ccc2nc(C(F)(F)F)cc(N3CCN(C)CC3)c2c1 | 1.8 µM | – | – | – | – | – | – |
| Cc1cc(N2CCNCC2)c2ccccc2n1 | 0.0725 µM | inactive | 0.0934 µM | inactive | inactive | inactive | – |
